# NPY1 pot ag: potentiates or activates human NPY-Y1 receptor. NPY-Y1 expressing cells, potentiator/agonist activation. activation, % at 3.6 µM. actives 0.37% (n = 220,000). AID 1304; in the data active = activation above about 33%, passing the limit was not always enough;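 also: cells stimulated with NPY at EC10 then isoproterenol at EC100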
# Target sequence (P25929 whole entry, looked up): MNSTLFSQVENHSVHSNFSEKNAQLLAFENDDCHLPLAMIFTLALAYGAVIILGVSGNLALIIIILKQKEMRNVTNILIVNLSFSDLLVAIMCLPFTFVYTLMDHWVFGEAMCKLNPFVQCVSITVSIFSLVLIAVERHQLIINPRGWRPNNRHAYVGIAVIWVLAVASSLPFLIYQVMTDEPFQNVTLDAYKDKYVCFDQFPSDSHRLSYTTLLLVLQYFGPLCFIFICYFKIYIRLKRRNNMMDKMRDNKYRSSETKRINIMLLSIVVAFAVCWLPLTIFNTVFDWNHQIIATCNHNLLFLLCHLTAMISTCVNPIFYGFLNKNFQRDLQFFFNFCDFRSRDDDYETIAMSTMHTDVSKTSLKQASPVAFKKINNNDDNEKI
# NPY Y2 blocker: antagonists of human neuropeptide Y receptor Y2; actives 0.99% (n = 140,000); inhibition, % at 2.7 µM; NPY-Y2 expressing cells, antagonist mode; AID 793; in the data active = inhibition above about 17%
# RAM inhibit: inhibitors of the yeast RAM network | S. cerevisiae dse1pr::URA3 reporter, 5-FOA growth OD615, 2 d; analog-sensitive cbk1-as2 kinase mutant strain | AID 868 | actives 1.8% (n = 190,000) | inhibition, % at 50 µM;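 active = inhibition above a set limit, 3 SD over mean compound inhibition, cut at about 8.4% in these data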;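 also: inhibition rescues growth on 5-FOA so higher OD means more RAM inhibition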
# NPY2 pot ag: human NPY-Y2 potentiation or agonism, primary screen; actives 0.45% (n = 220,000); cells expressing NPY-Y2, potentiator/agonist read-out; activation, % at 3.6 µM; P49146; in the data active = activation above about 27%;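 also: cells stimulated with NPY near EC25 plus isoproterenol at EC100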
# NPY Y1 blocker: blocks the human neuropeptide Y Y1 receptor | P25929 | HEK293-CNG Y1 cells, membrane potential fluorescence; NPY at EC95, then isoproterenol | inhibition, % at 3.6 µM | actives 1% (n = 200,000) | AID 1040;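 active = inhibition above the campaign mean inhibition of all tested compounds plus 3 SD, cut at about 20% in these data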
#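 Test system: HEK293 cells co-expressing NPY Y1 receptor and cyclic-nucleotide gated channel; Also added: NPY (25 nM), isoproterenol (1 µM), Ro 20-1724 (25 µM); Compound dosing: one concentration, 3.6 µM, in 0.4% DMSO; Timing: dye 3 h, compound 60 min room temperature, stimulation 45 min; Technique: Membrane-potential fluorescent dye readout.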
# WT yeast gro inh: growth inhibition of WT yeast, mitochondrial fusion screen. AID 1362. actives 2.1% (n = 190,000). inhibition, % at 10 µM. mitochondrial fusion phenotypic screen, WT strain; in the data active = inhibition above about 58%; tested in S. cerevisiae
# Numbers stand for hits; 0 = inactive; - = no result shown. An excerpt weighted towards active compounds, which were near 4.9% of everything screened.
SMILES,NPY1 pot ag,NPY Y2 blocker,RAM inhibit,NPY2 pot ag,NPY Y1 blocker,WT yeast gro inh
COc1ccc(OC)c(NC(=O)COC(=O)Cc2ccc(Br)cc2)c1,0,-,0,0,0,67
CCOc1ccc(NS(=O)(=O)c2ccc3c(c2)N(C(C)=O)CC3)cc1,0,-,0,0,0,0
CCOC(=O)c1[nH]c2ccc(OC)cc2c1NC(=O)CN1CCC2(CC1)OCCO2,0,0,0,0,0,0
CN1CCc2c(sc3c2C(=O)NC(c2cccs2)N3)C1 (configuration not stated),0,0,0,0,0,0
CC(C)N(Cc1nc(-c2ccccc2)no1)C(=O)C(C)(C)C,0,0,0,0,0,0
O=Cc1c(N2CCCCCC2)nc2ccccn2c1=O,0,0,0,0,0,0
CCNC(=S)N1CCN(C(c2ccccc2)c2ccccc2)CC1,0,0,0,0,0,0
Cc1ccc(C)c(N2CCN(C(=O)Cc3cn(C)c4ccccc34)CC2)c1,0,0,0,0,0,63.5
CCC(C(=O)OCC(=O)Nc1ccc(SC(F)F)cc1)c1ccccc1 (configuration not stated),0,0,8.4,0,0,73
Cc1c(N2C(=O)c3cccc4cccc(c34)C2=O)c(=O)n(-c2ccccc2)n1C,0,0,0,0,0,96.7
COCCNCC(O)CON=C1c2ccccc2-c2ccccc21 (configuration not stated),101,-,0,92,0,0
Cc1ccc(-c2noc(CN(C(=O)CCCCCN3C(=O)c4ccccc4C3=O)C(C)C)n2)cc1,0,0,9.8,0,0,0
CCNC(=O)CON=C1c2ccccc2-c2ccccc21,0,0,0,0,0,0
CC(C)CCNCC(O)CON=C1c2ccccc2-c2ccccc21 (configuration not stated),45,-,0,45,0,0
CCCCCC1CCC(c2n[nH]c(=S)n2C)CC1 (configuration not stated),0,-,0,0,0,65.1
Cc1ccc(C)c(C(=O)N(Cc2nc(-c3ccc(Cl)cc3)no2)C(C)C)c1,0,0,0,0,0,69.9
CCN1/C(=C/c2cc[n+](C)cc2)C=Cc2cc(C)ccc21,0,0,0,0,0,70
O=[N+]([O-])c1cccc(S(=O)(=O)NCCc2cn3ccccc3n2)c1,0,-,-,0,-,-
CCOc1ccc(-c2ccc(SC)nn2)cc1,0,-,0,0,0,68
COc1ccc(CC(=O)n2nc(-c3ccccc3)nc2NCc2ccco2)cc1,0,0,10,0,0,0
Cc1nn(-c2ccccc2)c(N)c1-c1ccccc1,0,-,0,0,0,0
COc1cccc(C(=O)N(Cc2nc(-c3ccc(C)cc3)no2)C(C)C)c1,0,0,0,0,0,0
Cc1nc(N2CCCCC2C)c2c(C)c(C(=O)Nc3cccc(C(F)(F)F)c3)sc2n1 (configuration not stated),0,-,0,0,0,68
COc1cccc(N2CCN(CC(=O)Nc3nnc(-c4ccccc4)s3)CC2)c1,0,0,0,0,0,0
S=c1[nH]c(-c2ccccc2)cs1,0,-,0,0,0,0
SMILES,NPY1 pot ag,NPY Y2 blocker,RAM inhibit,NPY2 pot ag,NPY Y1 blocker,WT yeast gro inh
Fc1ccc(-c2cnc(-c3cccs3)o2)cc1,0,0,0,0,0,0
CCOc1ccc(C(=O)Nc2c3c(nn2-c2ccc(C)cc2)CS(=O)C3)cc1OCC (configuration not stated),0,0,9.6,0,0,0
COc1cc(OC)c(NC(=S)Nc2cc(Cl)cc(Cl)c2)cc1Cl,0,0,0,0,0,83
O=C(C1CC1)N1CCc2cc(S(=O)(=O)NCC3COc4ccccc4O3)ccc21 (configuration not stated),0,0,0,0,0,0
COc1ccc(-n2cc(-c3ccc(OC)c(OC)c3)[nH]c2=S)cc1,0,-,0,0,0,0
COc1ccc(OC)c(NC(=O)CC(NC(C)=O)c2ccccc2)c1 (configuration not stated),0,-,0,0,0,0
CCOCC(=O)Nc1c(C(=O)Nc2ccc(OC)cc2OC)oc2ccccc12,0,0,10.8,0,0,0

# Source: PubChem
